DENV2 CPE = DENV2-induced cell death inhibition. 350,000 tested, 1.7% active. AID 651640. CPE inhibition, % at 9.99 µM. DENV2-infected cells, cytopathic effect rescue, plate reader; in the data active means CPE inhibition above about 20%, passing the limit was not always enough; tested in BHK-21 cells
SIRT5 inh = inhibitors of human sirtuin-5 desuccinylase; Q9NXA8; Purified SirT5, succinyl-peptide AMC, trypsin-coupled fluorescence; inhibition, % at 15 µM; 330,000 tested, 1.1% active; AID 652115; in the data active means inhibition above about 15%
XiGFP reactiv = reactivates the inactive X chromosome in mouse fibroblasts; activation, % at 7.58 µM; AID 743238; XiGFP mouse fibroblasts, % GFP-positive cells imaging, 3 d; cells co-treated with 5-aza-dC sensitizer; scaled so ellipticine positive control = 100%; 360,000 tested, 0.055% active;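 active means mean normalized replicate activation at least 10% and every replicate at or above 10%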
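System: 68-5-11 XiGFP fibroblast line | Buffer or medium: DMEM containing 5-aza-dC | Compound: Single point | Times: Compounds 3 days, fix/stain 15 min at room temperature | Benchmarks: Positive control ellipticine, 6 µM final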
ARNT TACC3 PPI = ARNT/TACC3 interaction disruption; 390,000 tested, 0.66% active; inhibition, % at 9.99 µM; AlphaScreen His-ARNT PAS-B/GST-TACC3 binding, luminescence; TACC3 fragment carries E629A point mutation;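 active means mean inhibition of replicates at least 50% and at least half of replicates each reaching 50%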
FN deposition inh = fibronectin deposition inhibition. 350,000 tested, 0.086% active. inhibition, % at 12.6 µM. AH1F fibroblasts, Alexa488-fibronectin deposition fluorescence, overnight;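 active means mean inhibition across replicates of 30% or more, regardless of how many single replicates reach that level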
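Material – AH1F fibroblast monolayer, labelled fibronectin deposition · Reagent – labelled fibronectin 24 nM · Timing – 1 h adhesion, overnight exposure · Measured by – fluorescence at 485 nm excitation, 525 nm emission · Read-out – inhibition of fibronectin deposition signal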
FGF22 binding = shifts melting point of recombinant human FGF22. Q9HCT0. recombinant FGF22 thermal shift, SYPRO orange fluorescence; percent of sucrose octasulfate shift, DMSO zero. activity (Tm shift, normalised), % at 9.99 µM. 340,000 tested, 1.5% active. AID 651658;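 active means mean Tm shift, scaled 0 neutral to 100 positive control, at about 1.3% or above, every replicate too, limit read from the data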
Target sequence (Q9HCT0 whole entry, looked up): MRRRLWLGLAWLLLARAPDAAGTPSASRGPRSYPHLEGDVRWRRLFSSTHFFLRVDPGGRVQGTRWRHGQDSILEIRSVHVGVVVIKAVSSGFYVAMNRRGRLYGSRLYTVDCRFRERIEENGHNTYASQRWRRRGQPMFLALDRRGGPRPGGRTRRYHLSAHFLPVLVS
Numbers stand for hits; n = inactive; u = inconclusive; x = not tested or not shown. A selection: hits, their analogues and other compounds. The true share with any hit is near 3.8%.

SMILES	DENV2 CPE	SIRT5 inh	XiGFP reactiv	ARNT TACC3 PPI	FN deposition inh	FGF22 binding
COc1ccc(S(=O)(=O)N2CCCCC2c2cc(C(=O)Nc3ccc4c(c3)OCO4)no2)cc1 (configuration not stated)	n	n	n	x	35.2	n
c1ccc(N2CCN(Cc3nc4ccccc4[nH]3)CC2)nc1	n	n	n	n	n	n
Cc1ccc(C(=O)CSc2nc(C(C)C)nc3ccccc23)cc1	n	n	n	n	n	n
COc1ccc(S(=O)(=O)N[C@H]2CC[C@@H](CC(=O)N3CCN(c4ccccc4)CC3)O[C@H]2CO)cc1	u	n	n	n	n	n
COc1ccc(S(=O)(=O)N(C)C[C@H]2OCCCC[C@@H](C)Oc3ccc(NC(=O)CCC(F)(F)F)cc3C(=O)N([C@@H](C)CO)C[C@@H]2C)cc1	n	n	n	n	x	n
C=C(c1cn(C(C)=O)c2ccccc12)c1cn(C(C)=O)c2ccccc12	n	x	n	n	x	n
C[C@H](CO)N1C[C@H](C)[C@@H](CN(C)CC2CCCCC2)Oc2ccc(NC(=O)Nc3ccc4c(c3)OCO4)cc2CC1=O	29	16	n	n	x	n
C[C@@H]1CCCCO[C@@H](CN(C)Cc2ccncc2)[C@H](C)CN([C@@H](C)CO)C(=O)c2cc(NS(=O)(=O)c3ccc(Cl)cc3)ccc2O1	60.1	n	n	n	n	n
COC(=O)[C@@]1(Cc2ccccc2)[C@H]2C(=O)N(Cc3ccccc3)C(=O)[C@H]2[C@H]2CN=C(SCc3ccc(Cl)cc3)N21	84.5	n	n	n	n	n
CN(C)CC(=O)N1[C@H](C#N)[C@H](c2ccc(C#CC3CCCCC3)cc2)[C@@H]1CO	39.7	n	n	n	n	n
O=C(CNc1cccc(S(=O)(=O)N2CCOCC2)c1)Nc1cccc(Br)c1	27.2	n	n	n	n	n
C[C@@H]1CN([C@H](C)CO)C(=O)c2cc(NS(=O)(=O)c3ccccc3)ccc2O[C@H]1CN(C)Cc1ccc(-c2ccccc2)cc1	u	15.9	n	n	x	n
COc1cccc(C(=O)Nc2ccc3c(c2)OC[C@@H](C)N(C(=O)C2CC2)C[C@@H](C)[C@H](OC)CN(C)C3=O)c1	n	n	n	n	n	n
c1cc(-c2ccc(N3CCOCC3)cc2)n2cnnc2c1	24	n	n	x	n	n
Cc1cc(N)n(-c2ccc(C)c(C)c2)n1	n	n	n	n	x	n
COCC(=O)N(C)C[C@@H]1Oc2ncc(C#CC3(O)CCCC3)cc2C(=O)N([C@@H](C)CO)C[C@H]1C	41	n	n	n	n	n
O=C(C[C@@H]1CC[C@@H]2NC[C@@H](O)COC[C@H]2O1)Nc1ccccc1	n	n	n	n	n	n
O=C(NCCN1CCN(c2ccccc2F)CC1)c1ccc2nc3ccccc3c(=O)n2c1	n	n	n	48	n	n
CCSS(=O)(=O)c1cccc2cccnc12	n	n	n	65.0	n	n
O=C(COC(=O)c1ccccn1)Nc1ccccc1OC(F)F	n	n	n	n	n	43.1
Cc1cc(C)c(NC(=S)N(Cc2cccnc2)Cc2ccco2)c(C)c1	48.8	n	n	n	n	n
CC(=O)Nc1ccc2c(c1)C(=O)N(C)[C@H]1CC[C@@H](CC(=O)NCCCN3CCOCC3)O[C@H]1CO2	x	n	n	x	n	x
CCCCOC(=O)c1nc[nH]c1C(=O)OCCCC	x	n	n	n	n	n
C[C@@H]1CN([C@H](C)CO)C(=O)c2cccc(NS(=O)(=O)c3ccc(Cl)cc3)c2O[C@H]1CN(C)C	n	n	n	n	n	n

High-throughput results from PubChem.
